Laboratory results taken from ChEMBL document CHEMBL3817728, “Synthesis, Evaluation, and Mechanism Study of Novel Indole-Chalcone Derivatives Exerting Effective Antitumor Activity Through Microtubule Destabilization in Vitro and in Vivo” (J Med Chem, 2016).

How the values were obtained:
A549 [1] = assay: Disruption of mitochondrial membrane potential in human A549 cells assessed as green fluorescence intensity at 10 nM after 24 hrs by JC1 staining-based flow cytometric method (reference value: 0.02%); assay type: functional
A2780 [2] = assay: Resistance index, ratio of IC50 for human A2780/TAX cells to IC50 for human A2780 cells; assay type: functional
A549 [3] = assay: Induction of apoptosis in human A549 cells assessed as early apoptotic cells at 3 nM after 48 hrs by annexin V-FITC/propidium iodide staining-based flow cytometric method (reference value: 1.95%); assay type: functional
HUVEC = assay: Cytotoxicity against quiescent HUVEC assessed as growth inhibition after 48 hrs in presence of 0.5% fetal calf serum and absence of growth factor by MTT assay; assay type: cell-based; conditions: Homo sapiens
Method in brief: (§1)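 Non-tumorigenic cells given 48 h compound exposure, and viability read by MTT. IC50 is mean ± SE from dose-response curves of at least three independent experiments. HUVECs were kept quiescent in endothelial cell medium with 0.5% fetal calf serum and no growth factor.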

A549 [4] = assay: Induction of apoptosis in human A549 cells assessed as viable cells at 1 nM after 24 hrs by annexin V-FITC/propidium iodide staining-based flow cytometric method (reference value: 98.9%); assay type: functional; conditions: A549, 24 h, read-out: Activity
Method in brief: (§2)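 A549 cells exposed 24 h or 48 h at indicated concentrations, then trypsinized, harvested and stained with Annexin V-FITC and PI; flow cytometry quadrants scored as necrotic (upper left), late apoptotic (upper right), live (bottom left) and early apoptotic (bottom right). Five independent experiments, representative shown.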

MCF7 [5] = assay: Resistance index, ratio of IC50 for human MCF7/DX cells to IC50 for human MCF7 cells; assay type: functional
A549 [6] = assay: Disruption of mitochondrial membrane potential in human A549 cells assessed as red fluorescence intensity at 3 nM after 24 hrs by JC1 staining-based flow cytometric method (reference value: 99.2%); assay type: functional
A549 [7] = assay: Antitumor activity against human A549 cells xenografted in BALB/c nude mouse assessed as tumor growth inhibition at 30 mg/kg, ip administered every other day for 1 month measured every other day post dose relative to vehicle-treated control; assay type: functional; conditions: read-out: TGI
BJ = assay: Cytotoxicity against human BJ cells assessed as growth inhibition after 48 hrs by MTT assay; assay type: cell-based; method in brief: as §1
[8] = Cytotoxicity against human HCT8/VCT cells assessed as growth inhibition after 48 hrs by MTT assay; assay type: functional, cell-based
Method in brief: (§3)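 Drug-resistant lines were tested by a 48 h MTT viability assay. IC50 was derived from dose-response curves and reported as mean ± SE of at least three independent experiments.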

HeLa = assay: Cytotoxicity against human HeLa cells assessed as cell viability after 48 hrs by MTT assay; assay type: functional, cell-based
Method in brief: (§4)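 Cancer cell lines treated with compound for 48 h, and viability read by MTT assay. IC50 given as mean ± SD from at least three independent experiments.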

[9] = Cytotoxicity against human A549/CDDP cells assessed as growth inhibition after 48 hrs by MTT assay; assay type: functional, cell-based; conditions: A549, 48 h; method in brief: as §3
[10] = Selectivity ratio of IC50 for HLF to IC50 for human A549 cells; assay type: ADME, cell-based; conditions: HLF versus A549 cells, read-out: Ratio IC50
Method in brief: (§5)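 Selectivity ratio = IC50 in normal cells / IC50 in A549; IC50 values mean ± SE from dose-response curves of at least three independent experiments. HUVECs kept quiescent in endothelial cell medium with 0.5% fetal calf serum, no growth factor.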

A549 [11] = assay: Induction of apoptosis in human A549 cells assessed as necrotic cells at 10 nM after 48 hrs by annexin V-FITC/propidium iodide staining-based flow cytometric method (reference value: 0.01%); assay type: functional
A2780 [12] = assay: Cytotoxicity against human A2780 cells assessed as cell viability after 48 hrs by MTT assay; assay type: functional, cell-based; conditions: A2780, 48 h; method in brief: as §4
A549 [13] = assay: Cytotoxicity against human A549 cells assessed as cell viability after 48 hrs by MTT assay; assay type: functional, cell-based; conditions: A549, 48 h; method in brief: as §4
A549 [14] = assay: Induction of apoptosis in human A549 cells assessed as late apoptotic cells at 1 nM after 48 hrs by annexin V-FITC/propidium iodide staining-based flow cytometric method (reference value: 0.01%); assay type: functional
A549 [15] = assay: Induction of apoptosis in human A549 cells assessed as viable cells at 1 nM after 48 hrs by annexin V-FITC/propidium iodide staining-based flow cytometric method (reference value: 98.1%); assay type: functional; conditions: A549, 48 h, read-out: Activity; method in brief: as §2
A549 [16] = assay: Induction of apoptosis in human A549 cells assessed as necrotic cells at 3 nM after 48 hrs by annexin V-FITC/propidium iodide staining-based flow cytometric method (reference value: 0.01%); assay type: functional; method in brief: as §2
A549 [17] = assay: Induction of apoptosis in human A549 cells assessed as late apoptotic cells at 3 nM after 24 hrs by annexin V-FITC/propidium iodide staining-based flow cytometric method (reference value: 0.01%); assay type: functional
A549 [18] = assay: Induction of apoptosis in human A549 cells assessed as necrotic cells at 3 nM after 24 hrs by annexin V-FITC/propidium iodide staining-based flow cytometric method (reference value: 0.03%); assay type: functional
MCF7 [19] = assay: Cytotoxicity against human MCF7 cells assessed as cell viability after 48 hrs by MTT assay; assay type: functional, cell-based; conditions: MCF7, 48 h; method in brief: as §4
[20] = Cytotoxicity against human HCT8 cells assessed as cell viability after 48 hrs by MTT assay; assay type: functional, cell-based; conditions: HCT-8, 48 h; method in brief: as §4
[21] = Metabolic stability in Sprague-Dawley rat liver microsomes assessed as compound remaining at 30 mins in presence of NADPH regenerating system by HPLC method; assay type: ADME; conditions: read-out: Stability
Method in brief: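 Test compound incubated with rat liver microsomes at 37 ℃ in buffer containing an NADPH regenerating system for the stated time. Remaining parent compound was quantified by HPLC.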

[22] = Selectivity ratio of IC50 for human BJ cells to IC50 for human A549 cells; assay type: ADME, cell-based; conditions: BJ cells versus A549 cells, read-out: Ratio IC50; method in brief: as §5
[23] = Cytotoxicity against HLF assessed as growth inhibition after 48 hrs by MTT assay; conditions: Homo sapiens; method in brief: as §1
A549 [24] = assay: Induction of apoptosis in human A549 cells assessed as viable cells at 3 nM after 24 hrs by annexin V-FITC/propidium iodide staining-based flow cytometric method (reference value: 98.9%); assay type: functional; conditions: A549, 24 h, read-out: Activity; method in brief: as §2
A549 [25] = assay: Resistance index, ratio of IC50 for human A549/CDDP cells to IC50 for human A549 cells; assay type: functional
Tubulin = Tubulin (Sus scrofa, UniProt P02554+P02550); assay: Inhibition of porcine brain tubulin polymerization measured every 60 secs for 60 mins by DAPI staining-based fluorescence assay
A549 [26] = assay: Induction of apoptosis in human A549 cells assessed as late apoptotic cells at 10 nM after 24 hrs by annexin V-FITC/propidium iodide staining-based flow cytometric method (reference value: 0.01%); assay type: functional
A549 [27] = assay: Induction of apoptosis in human A549 cells assessed as early apoptotic cells at 10 nM after 24 hrs by annexin V-FITC/propidium iodide staining-based flow cytometric method (reference value: 1.07%); assay type: functional
A549 [28] = assay: Induction of apoptosis in human A549 cells assessed as necrotic cells at 10 nM after 24 hrs by annexin V-FITC/propidium iodide staining-based flow cytometric method (reference value: 0.03%); assay type: functional

Which results are given for `COc1ccc2c(/C=C(\C)C(=O)c3cc(OC)c(OC)c(OC)c3)c[nH]c2c1`?
Activity (A549 [1]): 57.2%; Ratio IC50 (A2780 [2]): 12.4; Activity (A549 [3]): 26.8%; IC50 (HUVEC): 163 nM; viability at 0.001 µM (A549 [4]): 83.7%; Ratio IC50 (MCF7 [5]): 1.5; Activity (A549 [6]): 53.9%; inhibition in vivo at 30 mg/kg (A549 [7]): 66.1%; IC50 (BJ): 8920 nM; IC50 [8]: 5 nM; IC50 (HeLa): 7 nM; IC50 [9]: 4 nM; selectivity ratio [10]: 1890; Activity (A549 [11]): 8.38%; IC50 (A2780 [12]): 8 nM; IC50 (A549 [13]): 3 nM; Activity (A549 [14]): 14.6%; viability at 0.001 µM (A549 [15]): 66.8%; Activity (A549 [16]): 2.69%; Activity (A549 [17]): 3.56%; Activity (A549 [18]): 1.07%; IC50 (MCF7 [19]): 6 nM; IC50 [20]: 6 nM; remaining at 0.5 h [21]: 85.6%; selectivity ratio [22]: 2970; IC50 [23]: 5670 nM; viability at 0.003 µM (A549 [24]): 69.7%; Ratio IC50 (A549 [25]): 1.33; IC50 (Tubulin): 2680 nM; Activity (A549 [26]): 12.41%; Activity (A549 [27]): 25.27%; Activity (A549 [28]): 2.94%
